Measurements as given in article PMC4783179 (The Journal of comparative neurology, 2015).
Read-outs that look alike come from different tables or passages of the source. Marks after values point to notes of the source that are not given here.

What was measured:
[1] = target: multidrug resistance 1 protein (MDR1; P-glycoprotein) (Homo sapiens, UniProt P08183); assay: Multidrug resistance; assay type: biochemical; details: read-out: IC50 as potential substrate of MDR1 (P-glycoprotein)
[2] = target: 5-HT7 (Homo sapiens, UniProt P34969); assay: NIMH PDSP binding affinity, human cloned receptor
Sequence of 5-HT7 (P34969 whole entry): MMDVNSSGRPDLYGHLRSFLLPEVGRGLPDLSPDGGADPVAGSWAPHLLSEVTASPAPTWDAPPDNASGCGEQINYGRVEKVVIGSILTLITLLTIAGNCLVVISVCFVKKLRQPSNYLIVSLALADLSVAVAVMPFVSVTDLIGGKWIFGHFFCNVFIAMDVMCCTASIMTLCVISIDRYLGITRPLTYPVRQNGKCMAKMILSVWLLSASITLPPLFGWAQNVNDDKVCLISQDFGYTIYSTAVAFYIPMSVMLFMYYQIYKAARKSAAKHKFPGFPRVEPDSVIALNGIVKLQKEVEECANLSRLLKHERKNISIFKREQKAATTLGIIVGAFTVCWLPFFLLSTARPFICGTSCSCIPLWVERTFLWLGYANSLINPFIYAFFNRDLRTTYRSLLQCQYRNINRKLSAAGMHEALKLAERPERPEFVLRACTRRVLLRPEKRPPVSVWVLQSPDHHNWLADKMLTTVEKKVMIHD

[3] = tested on: all other human-cloned receptor subtypes tested; assay: NIMH PDSP screening of the remaining panel; assay type: binding
[4] = target: D3 subtype (Homo sapiens, UniProt P35462); assay: NIMH PDSP binding affinity, human cloned receptor; details: read-out: Affinity, D3 subtype
Sequence of D3 subtype (P35462 whole entry): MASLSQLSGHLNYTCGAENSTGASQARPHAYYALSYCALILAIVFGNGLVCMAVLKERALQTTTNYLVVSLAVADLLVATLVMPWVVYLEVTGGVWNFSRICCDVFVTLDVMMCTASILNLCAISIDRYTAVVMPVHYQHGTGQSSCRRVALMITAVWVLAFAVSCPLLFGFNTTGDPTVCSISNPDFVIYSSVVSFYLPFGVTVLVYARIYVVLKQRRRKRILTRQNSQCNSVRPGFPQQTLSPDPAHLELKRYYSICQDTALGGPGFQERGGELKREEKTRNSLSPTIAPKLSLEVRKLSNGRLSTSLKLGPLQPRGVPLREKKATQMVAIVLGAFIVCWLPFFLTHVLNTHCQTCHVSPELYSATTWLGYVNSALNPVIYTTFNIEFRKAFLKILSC

[5] = target: dopamine D4 (Homo sapiens, UniProt P21917); assay: NIMH PDSP binding affinity, human cloned receptor
Sequence of dopamine D4 (P21917 whole entry): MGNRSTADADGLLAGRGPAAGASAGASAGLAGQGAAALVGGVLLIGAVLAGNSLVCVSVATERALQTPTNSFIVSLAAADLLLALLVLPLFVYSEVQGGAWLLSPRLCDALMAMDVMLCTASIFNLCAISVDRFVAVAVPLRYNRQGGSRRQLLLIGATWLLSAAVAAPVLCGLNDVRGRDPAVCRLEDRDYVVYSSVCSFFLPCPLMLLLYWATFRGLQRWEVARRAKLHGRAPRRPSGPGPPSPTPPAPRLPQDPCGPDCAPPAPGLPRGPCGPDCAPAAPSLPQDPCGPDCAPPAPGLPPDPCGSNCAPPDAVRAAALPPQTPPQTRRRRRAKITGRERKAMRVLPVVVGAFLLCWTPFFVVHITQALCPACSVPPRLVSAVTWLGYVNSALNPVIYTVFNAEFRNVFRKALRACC

[6] = rhesus monkey; ref Wooten et al., 2013; cited from earlier work
[7] = target: adrenergic α1A (Homo sapiens, UniProt P35348); assay: NIMH PDSP binding affinity, human cloned receptor
Sequence of adrenergic α1A (P35348 whole entry): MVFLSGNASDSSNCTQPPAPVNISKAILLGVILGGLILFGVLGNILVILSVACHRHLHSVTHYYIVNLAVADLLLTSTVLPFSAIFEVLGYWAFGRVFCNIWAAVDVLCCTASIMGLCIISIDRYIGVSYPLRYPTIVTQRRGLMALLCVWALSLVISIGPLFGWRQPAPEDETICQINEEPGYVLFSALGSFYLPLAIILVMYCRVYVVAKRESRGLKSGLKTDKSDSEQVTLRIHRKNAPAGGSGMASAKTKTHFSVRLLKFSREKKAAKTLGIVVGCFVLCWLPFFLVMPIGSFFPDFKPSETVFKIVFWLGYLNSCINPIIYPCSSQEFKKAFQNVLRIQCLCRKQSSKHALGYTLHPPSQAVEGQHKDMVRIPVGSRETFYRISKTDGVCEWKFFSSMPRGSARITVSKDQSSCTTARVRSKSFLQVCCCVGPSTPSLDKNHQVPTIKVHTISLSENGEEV

[8] = target: T1, 5-HT1A receptors (Mus musculus, UniProt Q64264); assay: In vitro autoradiography of 18F-Mefway, mouse brain slices; assay type: binding
T1 sequence (Q64264 1-421): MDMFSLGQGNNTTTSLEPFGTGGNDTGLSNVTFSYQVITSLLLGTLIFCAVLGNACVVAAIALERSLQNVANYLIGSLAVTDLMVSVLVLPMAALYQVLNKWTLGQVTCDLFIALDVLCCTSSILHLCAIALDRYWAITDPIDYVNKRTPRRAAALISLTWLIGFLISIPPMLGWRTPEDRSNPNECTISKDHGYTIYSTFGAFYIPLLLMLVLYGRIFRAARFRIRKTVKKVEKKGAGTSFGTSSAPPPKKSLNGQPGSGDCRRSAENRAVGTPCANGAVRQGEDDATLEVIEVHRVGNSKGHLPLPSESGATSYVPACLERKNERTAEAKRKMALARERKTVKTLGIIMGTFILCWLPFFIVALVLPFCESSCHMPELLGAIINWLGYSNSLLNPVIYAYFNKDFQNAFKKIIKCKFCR
Procedure, shortened: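 Horizontal 10 µm slices covering hippocampus, frontal cortex, dorsal raphe and cerebellum. Sources: frozen brains of male BALB/c mice (25 g) or male Sprague-Dawley rats (250–300 g). Preincubated in 50 mM Tris-HCl pH 7.4 for 10 min at room temperature, then 37–185 kBq/mL tracer at 37 °C for 1 h. […] Washed, then phosphor screen for 24 h. Regional DLU/mm² expressed as ratios to cerebellum as reference.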

[9] = tested on: Sprague-Dawley rats; assay: Expanded acute toxicity study; assay type: in vivo, rat; details: for Maximum tolerated dose (MTD) / No observed adverse effect level (NOAEL): intravenous, Days 1, 3 and 6, male and female rats
Procedure, shortened: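 Sprague-Dawley rats, 40 males and 40 females, 8–9 weeks old (males 243–283 g, females 175–202 g), plus a vehicle control group. Dosed i.v. at 4, 20 or 40 μg/kg/day (27.8, 139, 278 μg/m²/day). Monitored clinical signs (motor and behavioural), body weight, food intake, ophthalmology, haematology, serum chemistry and urinalysis. Histopathology on Days 7 and 20 after euthanasia.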

[10] = target: adrenergic α1D (Homo sapiens, UniProt P25100); assay: NIMH PDSP binding affinity, human cloned receptor
Sequence of adrenergic α1D (P25100 whole entry): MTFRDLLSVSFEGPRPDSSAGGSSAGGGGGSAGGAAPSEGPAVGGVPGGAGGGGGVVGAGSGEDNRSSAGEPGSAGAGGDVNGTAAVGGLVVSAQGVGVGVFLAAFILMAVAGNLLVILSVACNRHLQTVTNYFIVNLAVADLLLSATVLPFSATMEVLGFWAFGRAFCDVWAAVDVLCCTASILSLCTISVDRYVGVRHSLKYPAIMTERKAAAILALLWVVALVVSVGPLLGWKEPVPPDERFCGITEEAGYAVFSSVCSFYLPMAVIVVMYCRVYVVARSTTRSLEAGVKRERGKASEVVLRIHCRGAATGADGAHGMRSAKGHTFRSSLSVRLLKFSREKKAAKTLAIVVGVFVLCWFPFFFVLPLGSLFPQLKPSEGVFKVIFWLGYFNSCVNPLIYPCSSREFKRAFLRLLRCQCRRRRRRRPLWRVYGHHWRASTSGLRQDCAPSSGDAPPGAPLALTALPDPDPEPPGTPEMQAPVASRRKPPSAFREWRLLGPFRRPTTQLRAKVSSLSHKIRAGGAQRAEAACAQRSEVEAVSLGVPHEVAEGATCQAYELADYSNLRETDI

[11] = target: T2, 5-HT1A receptors (Canis lupus familiaris, UniProt Q6XXX9); assay: In vitro autoradiography of 18F-Mefway, beagle dog brain slices; assay type: binding
T2 sequence (Q6XXX9 1-423): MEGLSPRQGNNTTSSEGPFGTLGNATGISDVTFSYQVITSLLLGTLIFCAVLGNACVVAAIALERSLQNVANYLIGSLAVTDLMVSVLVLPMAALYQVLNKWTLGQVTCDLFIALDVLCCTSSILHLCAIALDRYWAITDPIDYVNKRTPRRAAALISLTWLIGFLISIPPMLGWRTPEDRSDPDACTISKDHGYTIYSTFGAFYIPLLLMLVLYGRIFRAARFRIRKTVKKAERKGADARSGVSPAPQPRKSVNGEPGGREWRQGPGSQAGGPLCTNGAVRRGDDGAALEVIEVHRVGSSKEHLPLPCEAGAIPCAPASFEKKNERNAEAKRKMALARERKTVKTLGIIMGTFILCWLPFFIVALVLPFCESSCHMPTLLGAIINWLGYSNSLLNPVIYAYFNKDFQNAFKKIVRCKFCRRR
Procedure, shortened: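 Dog tissue: unfixed beagle brain (4.5–15.4 yr), stored at −80 °C, cut as 10 µm hemi-coronal slices with hippocampus and cortex. Human tissue: postmortem hippocampus (PMI 3.8–5.8 h), cut at 7 µm. Slices preincubated in 50 mM Tris-HCl pH 7.4 for 10 min at room temperature, then incubated with 37–185 kBq/mL tracer at 37 °C for 1 h. […] Two 1-min ice-cold buffer washes, then 24 h phosphor-screen exposure. Binding read as DLU/mm².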

[12] = target: D5 (Homo sapiens, UniProt P21918); assay: NIMH PDSP binding affinity, human cloned receptor; details: D1-like receptors
Sequence of D5 (P21918 whole entry): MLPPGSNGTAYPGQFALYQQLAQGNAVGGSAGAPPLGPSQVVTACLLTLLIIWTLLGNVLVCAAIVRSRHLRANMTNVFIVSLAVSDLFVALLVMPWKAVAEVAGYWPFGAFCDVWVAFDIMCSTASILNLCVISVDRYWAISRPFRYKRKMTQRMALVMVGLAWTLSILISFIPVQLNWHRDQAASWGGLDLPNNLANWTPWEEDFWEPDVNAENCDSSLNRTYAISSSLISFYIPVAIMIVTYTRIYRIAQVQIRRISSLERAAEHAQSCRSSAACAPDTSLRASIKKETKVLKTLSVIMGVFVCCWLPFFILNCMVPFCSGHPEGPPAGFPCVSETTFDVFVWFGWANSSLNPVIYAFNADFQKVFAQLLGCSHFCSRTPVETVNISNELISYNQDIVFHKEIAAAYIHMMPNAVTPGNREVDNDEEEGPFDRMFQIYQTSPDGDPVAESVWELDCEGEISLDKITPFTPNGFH

[13] = target: T1, 5-HT1A receptors; details: cited from earlier work; for Brain Uptake: initial, 1–2 min post-injection
[14] = [5-HT1A affinity/other receptor affinity]×100, 5-HT1A 0.6 or 2.2 nM for WAY-100635, 0.9 nM for Mefway
[15] = dog brain cortex, relative to layers I and II

Which IC50 [1] does the source give for `COc1ccccc1N1CCN(CCN(C(=O)C2CCC(CF)CC2)c2ccccn2)CC1` (stereo not drawn) [Mefway] here?
Its IC50 is over 30000 nM.

And the “% human 5HT1A Selectivity, 5-HT7” value [2, 14]?
The value was 0.30%.

What about the Ki ([2]; read-out: Binding affinity, Ki, 5-HT7, human cloned receptor, PDSP) of the same molecule?
The Ki was 297 nM.

What about the “Affinity, other adrenergic receptor subtypes” value ([3]; adrenergic subtypes other than α1A and α1D) of the same molecule?
Its value is “poor affinities”.

What about the “Affinity, all other receptor subtypes tested in section 2.3” value ([3]; at 10 μM concentration, significant = > 50% inhibition) of the same molecule?
Its value is “did not exhibit significant affinity”.

What about the “Affinity, other serotonin receptor subtypes” value ([3]; serotonin subtypes other than 5-HT1A, 5-HT7, 5-HT2B) of the same molecule?
The value was “did not show significant affinities”.

And the Ki [4]?
The Ki was 139 nM.

What about the “% human 5HT1A Selectivity, D4” value [5, 14] of the same molecule?
Its value is 0.71%.

What about the Ki ([5]; read-out: Binding affinity, Ki, D4, human cloned receptor, PDSP) of the same molecule?
The Ki was 126 nM.

What about the “Free Fraction in plasma” value [6] of the same molecule?
Its value is 15% ^j.

What about the “% human 5HT1A Selectivity, α1A” value [7, 14] of the same molecule?
The value was 1.29%.

And the Ki ([7]; read-out: Binding affinity, Ki, α1A, human cloned receptor, PDSP)?
Its Ki is 70 nM.

What about the “Binding displaced in hippocampus and cortex” value ([8]; in the presence of 10 μM of WAY-100635, mouse (all the species)) of the same molecule?
Its value is over 95%.

And the “Ratio in cortical regions, autoradiography” value ([8]; mice)?
Its value is over 10.

And the “Ratio of hippocampus to cerebellum, autoradiography” value ([8]; mice, brain slices incubated for one hr)?
The value was 25.

And the “Ratio of raphe to cerebellum, autoradiography” value ([8]; mice, horizontal sections)?
The value was 22.

And the Morbidity or mortality ([9]; 4, 20 and 40 μg/kg/day i.v.)?
Its Morbidity or mortality is “no morbidity or mortality”.

And the Tolerability ([9]; 4, 20 and 40 μg/kg/day i.v. on Days 1, 3 and 6)?
Its Tolerability is “well tolerated”.

What about the “Maximum tolerated dose (MTD)” value [9] of the same molecule?
The value was over 278 μg/m^2/day.

What about the “No observed adverse effect level (NOAEL)” value [9] of the same molecule?
The value was over 278 μg/m^2/day.

What about the “Maximum tolerated dose (MTD)” value ([9]; maximum dose level tested) of the same molecule?
Its value is “exceed 40 μg/kg/day”.

And the “No observed adverse effect level (NOAEL)” value ([9]; maximum dose level tested)?
Its value is “exceed 40 μg/kg/day”.

What about the “% human 5HT1A Selectivity, α1D” value [10, 14] of the same molecule?
Its value is 1.58%.

And the Ki ([10]; read-out: Binding affinity, Ki, α1D, human cloned receptor, PDSP)?
The Ki was 57 nM.

What about the “Level of binding in cortical layers I and II” value ([11]; dog brain cortex, relative to highest layer) of the same molecule?
The value was 100%.

What about the “Level of binding in cortical layers III and IV” value [11, 15] of the same molecule?
Its value is 31%.

And the “Level of binding in cortical layers V and VI” value [11, 15]?
The value was 36%.

What about the “Ratio of hippocampus to white matter, autoradiography” value ([11]; dog brain, same brain slice) of the same molecule?
Its value is over 50.

What about the “Binding displaced in hippocampus and cortex” value ([11]; in the presence of 10 μM of WAY-100635, dog (all the species)) of the same molecule?
The value was over 95%.

And the “Affinity, D5 subtype” value [12]?
The value was “very poor affinities”.

And the “HP/CB PET ratio” value ([13]; 90 mins post-injection, may be underestimated, ref Saigal et al., 2013)?
Its value is 3 ^g.

And the “Brain Uptake” value ([13]; ref Saigal et al., 2013, listed as 18F-Mefway)?
Its value is 5 %ID/cc.

What about the “Brain Uptake” value ([13]; ref Saigal et al., 2013) of the same molecule?
Its value is 5 ^g %ID/cc.
